LMPTP block: LMPTP (human) inhibition | recombinant LMPTP-A, OMFP fluorogenic substrate, fluorescence intensity | actives 0.22% (n = 360,000) | AID 651560 | inhibition, % at 20 µM;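 active = compounds that cut the enzyme signal by at least half of the control window in the single-dose screen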
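Test system: LMPTP-A phosphatase enzyme; input: 0.625 nM LMPTP-A final; reagent: OMFP substrate, 400 µM final; compound dosing: 20 µM single dose, 3% DMSO; incubation: 50 min dark incubation at room temperature; measured by: endpoint fluorescence intensity from OMFP dephosphorylation; measure: % inhibition relative to no-enzyme and uninhibited control wells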
STEP block: inhibitors of human striatal-enriched phosphatase STEP. inhibition, % at 20 µM. P54829. recombinant STEP, OMFP fluorogenic substrate, fluorescence. AID 588621. actives 0.25% (n = 360,000);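 active = inhibition at 20 µM, scaled per plate between control wells, above about 37%, limit read from the data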
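System: isolated STEP enzyme; schedule: 20 min enzyme reaction at room temperature, protected from light; medium: Bis-Tris buffer pH 6.0, 2.5 mM DTT, 0.005% Tween 20; signal: fluorescence, 480/540 nm; dosing: single compound dose of 20 µM, 1% DMSO final; also added: OMFP substrate, 25 µM final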
Scp-1 inhibitor: Scp-1 (human) phosphatase inhibition; Recombinant Scp1, phosphopeptide, malachite green phosphate absorbance; inhibition, % at 20 µM; actives 0.88% (n = 340,000);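 active = inhibition above about 50% at 20 µM, limit read from the data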
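Incubation: 45 min enzyme reaction at room temperature / System: truncated SCP-1 phosphatase (76-261aa) / Reagent: Phospho 17-mer peptide substrate / Buffer or medium: Acidic Tris acetate buffer with magnesium and detergent / Signal: absorbance at 630 nm / Doses: one concentration, 20 µM, with 1.0% DMSO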
DNMT1 inh: inhibitors of human DNMT1 | P26358 | DNMT1 molecular beacon, Hinp1I cleavage, fluorescence | inhibition (reported as % activation of signal), % at 10 µM | actives 0.83% (n = 360,000) | AID 588458; in the data active = inhibition above about 50%
Rpn11 inh: blocks the human proteasome subunit Rpn11. inhibition, % at 20 µM. actives 0.59% (n = 360,000). human 26S proteasome, Ub4-pepOG fluorescence polarization; 20S core pre-blocked with epoxomicin. AID 588493. O00487;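 active = inhibition at 20 µM, scaled to each plate's controls, above about 33%, limit read from the data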
Rpn11 confirm: confirmation of human proteasome Rpn11 inhibitors; purified human 26S proteasome, Ub4-pepOG fluorescence polarization; proteasome pretreated with epoxomicin; actives 29% (n = 1,900); inhibition, % at 20 µM; AID 602318; shares compounds with Rpn11 inh
MMP-2 counter: MMP-2 (human) inhibition counter-screen. shares compounds with Rpn11 inh. recombinant MMP-2, FRET peptide cleavage fluorescence. inhibition, % at 20 µM. actives 4% (n = 1,900). AID 602330;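 note: human MMP-2 activated beforehand with APMA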
Target sequence (P08253 whole entry, looked up): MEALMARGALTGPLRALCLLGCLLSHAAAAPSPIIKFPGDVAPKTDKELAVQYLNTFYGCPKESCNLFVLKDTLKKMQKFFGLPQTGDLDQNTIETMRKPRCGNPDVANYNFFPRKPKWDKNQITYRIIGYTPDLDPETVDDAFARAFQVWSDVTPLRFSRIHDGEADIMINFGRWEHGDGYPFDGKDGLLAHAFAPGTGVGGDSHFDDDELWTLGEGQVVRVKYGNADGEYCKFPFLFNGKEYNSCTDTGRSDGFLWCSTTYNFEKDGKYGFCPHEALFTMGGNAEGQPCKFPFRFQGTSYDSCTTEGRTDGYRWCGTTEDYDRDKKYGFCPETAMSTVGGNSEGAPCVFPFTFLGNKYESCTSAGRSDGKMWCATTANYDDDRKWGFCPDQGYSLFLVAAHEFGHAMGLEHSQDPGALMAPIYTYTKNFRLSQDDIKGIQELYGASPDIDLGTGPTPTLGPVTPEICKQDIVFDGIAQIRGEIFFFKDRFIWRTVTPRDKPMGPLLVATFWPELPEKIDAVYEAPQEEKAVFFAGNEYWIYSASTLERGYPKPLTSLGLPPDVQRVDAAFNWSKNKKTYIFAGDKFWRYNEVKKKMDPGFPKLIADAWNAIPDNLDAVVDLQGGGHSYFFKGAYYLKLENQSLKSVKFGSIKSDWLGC
Thrombin FP: blocks bovine thrombin, flagging nonselective RPN11 hits; inhibition, % at 20 µM; actives 13% (n = 1,900); shares compounds with Rpn11 inh; bovine thrombin cleavage of Ub4-pepOG, fluorescence polarization; AID 602333;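 active = mean inhibition at least 40% at 20 µM, or signal 3 deviations below plate average, so some actives read negative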
Of the large screens only hits and unclear results are named; the others gave an inactive call (follow-up assays come after a bar, where shown). Shown are actives, neighbours in structure and some others; about 2% of the full set was active somewhere. Cut-off read from the data, not from the text of the source, unless noted: active = inhibition above about 40%; inactive = the rest.

Cc1ccccc1OCCC(=O)Nc1ccccc1C(=O)NC1CC1	none
CCN(CC)c1ccc(/C=N/NC(=O)c2cccc(S(=O)(=O)Nc3ccccc3OC)c2)cc1	Rpn11 inh 50 | Rpn11 confirm 57 | MMP-2 counter inactive | Thrombin FP inactive
CCOC(=O)c1c(C)[nH]c(O)c1C=Nc1ccc(Cl)cc1	Rpn11 inh 55 | Rpn11 confirm inactive | MMP-2 counter inactive | Thrombin FP inactive
Cc1ccc(S(=O)(=O)Nc2cc(C)cn(Cc3ccc(F)cc3)c2=O)cc1	Rpn11 inh 60 | Rpn11 confirm inactive | MMP-2 counter inactive | Thrombin FP 59
O=C(NCc1ccccc1)c1cc(C2CCCCN2S(=O)(=O)c2cccc3cccnc23)on1 (stereo unspecified)	none (no result: Scp-1 inhibitor)
COc1ccc(S(=O)(=O)N2CCN(C(=O)CCc3c[nH]c4ccccc34)CC2)cc1	none
CN(C)S(=O)(=O)n1cnc(C(CCO)c2ncn(S(=O)(=O)N(C)C)c2CCCO)c1 (stereo unspecified)	none
CCOC(=O)N1CCN(C(=O)c2cc(OC)c(OC)c(OC)c2)CC1	Rpn11 inh 35 | Rpn11 confirm inactive | MMP-2 counter inactive | Thrombin FP inactive
Cc1ccc(S(=O)(=O)N2[C@@H](c3ccc(Cl)c(Cl)c3)C(C(=O)O)=C[C@H]2CC2CCCC2)cc1	Rpn11 inh 57 | Rpn11 confirm inactive | MMP-2 counter inactive | Thrombin FP inactive
Cc1cc(NC2CCCCC2)nc2ccccc12	none
COc1ccc(Cc2c(-c3ccccc3)nc3c(C)cc(Br)cn23)c(C)c1	Rpn11 inh 63 (no result: Scp-1 inhibitor) | Rpn11 confirm inactive | MMP-2 counter 47 | Thrombin FP inactive
O=[N+]([O-])c1ccc(N/N=C/c2ccc[nH]2)cc1	Rpn11 inh 67 | Rpn11 confirm 51 | MMP-2 counter inactive | Thrombin FP inactive
O=[N+]([O-])c1ccc(N/N=C/c2c[nH]c3ccccc23)cc1	Rpn11 inh 115 | Rpn11 confirm 84 | MMP-2 counter inactive | Thrombin FP 59
O=C1N/C(=C/c2cccn2-c2ccc(F)cc2)C(=O)N1Cc1ccccc1	none
COc1ccc(Cc2c(-c3ccc(Cl)cc3)nc3c(C)cc(Br)cn23)c(C)c1	Rpn11 inh 44 (no result: Scp-1 inhibitor) | Rpn11 confirm inactive | MMP-2 counter inactive | Thrombin FP inactive
CC1(C(=O)O)Sc2[nH]c(=O)sc2C2c3ccccc3OC(=O)C21 (stereo unspecified)	Rpn11 inh 48 | Rpn11 confirm inactive | MMP-2 counter inactive | Thrombin FP inactive
CCOC(=O)C1(C)CCCCCN1C(=O)c1ccc(OC)cc1 (stereo unspecified)	none (no result: Scp-1 inhibitor)
CCCCN(C(=O)C1CCCC1)c1c(N)n(CC(C)C)c(=O)[nH]c1=O	none
Nc1cccn2c(-c3ccc(Cl)c(Cl)c3)cnc12	Rpn11 inh 54 | Rpn11 confirm inactive | MMP-2 counter inactive | Thrombin FP inactive
C/C(=N\NC(=O)c1ccncc1)c1ccc(N2CCOCC2)cc1	none
COc1ccc(NC(=O)C2Cc3c(-c4ccc(NC(C)=O)cc4)ccnc3O2)cc1OC (stereo unspecified)	none (no result: Scp-1 inhibitor)
COc1ccc(CCN(C)C2CCCN(C(=O)CCC(F)(F)F)C2)cc1OC (stereo unspecified)	none
O=C(Nc1ccc(-c2nnc(-c3ccccc3)o2)cc1)C(F)(F)F	Rpn11 inh 43 | Rpn11 confirm inactive | MMP-2 counter inactive | Thrombin FP inactive
O=C(Nc1cccc(-c2csc(Nc3ccccc3)n2)c1)c1ccccc1	none
COc1ccccc1NS(=O)(=O)c1cc([N+](=O)[O-])ccc1N/N=C/c1c[nH]c2ccccc12	Rpn11 inh 47 | Rpn11 confirm inactive | MMP-2 counter inactive | Thrombin FP inactive
O=[N+]([O-])c1ccc(N/N=C/c2cccc(O)c2)cc1	Rpn11 inh 46 | Rpn11 confirm inactive | MMP-2 counter inactive | Thrombin FP inactive
COc1ccc2cc(-c3csc(-c4cccnc4)n3)ccc2c1	Rpn11 inh 65 | Rpn11 confirm inactive | MMP-2 counter inactive | Thrombin FP inactive
C[C@@H]1CN(Cc2nnnn2CC(=O)NCCCn2cccn2)C[C@H](C)O1	none (no result: Scp-1 inhibitor)
CC(C)n1nc(C(=O)Nc2ccc(-n3cnnn3)cc2)c2ccccc2c1=O	none
COc1ccc(Cc2c(C(C)(C)C)nc3ccc(Cl)cn23)c(C)c1	DNMT1 inh 104, Rpn11 inh 56 (no result: Scp-1 inhibitor) | Rpn11 confirm 44 | MMP-2 counter inactive | Thrombin FP inactive
COc1ccc(CC(=O)Nc2ccc(-c3nnc(-c4ccccc4)o3)cc2)cc1OC	Rpn11 inh 69 | Rpn11 confirm inactive | MMP-2 counter inactive | Thrombin FP inactive
C[C@H]1CN([C@@H](C)CO)C(=O)CCCn2nncc2CO[C@H]1CN(C)C(=O)NC1CCCCC1	none (no result: Scp-1 inhibitor)
Cc1csc(C(=O)NN)c1N(C)C	none
Cc1noc(C)c1C(=O)N(CC(C)C)c1nc2ccccc2s1	none
O=C1/C(=C/c2cccs2)SC(=S)N1NS(=O)(=O)c1ccccc1	none
Cc1cc(NC(=O)c2cccc(S(=O)(=O)N(C)C)c2)n(-c2ccccn2)n1	Rpn11 inh 92 | Rpn11 confirm inactive | MMP-2 counter inactive | Thrombin FP inactive
O=[N+]([O-])c1ccc(N/N=C/c2cn(-c3ccccc3)nc2-c2ccccc2)cc1	Rpn11 inh 48 | Rpn11 confirm inactive | MMP-2 counter inactive | Thrombin FP inactive
O=C(COC(=O)C1CCCCC1)Nc1cccc(Br)c1	none
COc1cc(C)ccc1S(=O)(=O)NC(=O)C1(C)CCN1C(=O)COc1ccc(Cl)cc1 (stereo unspecified)	none (no result: Scp-1 inhibitor)
CCOC(=O)c1cc(-c2ccc(C)cc2)n(CCC(=O)NCCN(C)C)c1C	none
Cc1cc(NC(=O)CN2C(=O)/C(=C/c3cccc(Br)c3)SC2=S)no1	Rpn11 inh 45 | Rpn11 confirm inactive | MMP-2 counter inactive | Thrombin FP inactive
C[C@@H]1CN([C@H](C)CO)C(=O)c2cc(-c3ccccc3)cnc2O[C@@H]1CN(C)C(=O)C1CCOCC1	none (no result: Scp-1 inhibitor)
CCOC(=O)c1c(C)[nH]c(O)c1C=Nc1ccc(C(F)(F)F)cc1	Rpn11 inh 49 | Rpn11 confirm inactive | MMP-2 counter inactive | Thrombin FP inactive
CC[n+]1c(/C=C/Nc2ccccc2)oc2ccc(OC)cc21	Rpn11 inh 57 | Rpn11 confirm 45 | MMP-2 counter inactive | Thrombin FP inactive
O=C(Nc1ccccc1)Nc1ncc([N+](=O)[O-])s1	none

High-throughput results as filed in PubChem BioAssay.
